“Also recorded” adds a separate entry of the source. Where two headings read alike, the source gives them in different places.
Columns and labels:
Hemolytic activity = format: cell-based; conditions: bovine, erythrocyte (RBC) suspension, pH 7.4
In short: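 Bovine blood collected in EDTA, diluted in 0.9% NaCl and centrifuged at 1000 × g for 10 min. Erythrocytes were resuspended in PBS pH 7.4. Test compound solution (10 mg/mL stock) was mixed with the RBC suspension and incubated 30 min at room temperature. PBS served as negative control, Triton X-100 as positive control. Triplicate runs; mean ± SEM; % hemolysis calculated by formula.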

Jack bean urease [1] = target: T1, Jack bean urease (Canavalia ensiformis, UniProt P07374); experiment: In vitro urease inhibitory activity; format: biochemical
Jack bean urease [2] = target: T1, Jack bean urease; experiment: Kinetic analysis of urease inhibition; format: biochemical
In short: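 Jack bean urease (5 U/mL enzyme solution) in potassium phosphate buffer (10 mM K2HPO4, 1 mM EDTA, 10 mM LiCl, pH 8.2) at 37 °C. Ammonia read by indophenol method at 625 nm. Initial velocities taken from per-minute readings up to 10 min. Mode from Lineweaver–Burk plots; Ki from secondary plot with linear least-squares fit.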

T1 sequence (P07374 whole entry, looked up): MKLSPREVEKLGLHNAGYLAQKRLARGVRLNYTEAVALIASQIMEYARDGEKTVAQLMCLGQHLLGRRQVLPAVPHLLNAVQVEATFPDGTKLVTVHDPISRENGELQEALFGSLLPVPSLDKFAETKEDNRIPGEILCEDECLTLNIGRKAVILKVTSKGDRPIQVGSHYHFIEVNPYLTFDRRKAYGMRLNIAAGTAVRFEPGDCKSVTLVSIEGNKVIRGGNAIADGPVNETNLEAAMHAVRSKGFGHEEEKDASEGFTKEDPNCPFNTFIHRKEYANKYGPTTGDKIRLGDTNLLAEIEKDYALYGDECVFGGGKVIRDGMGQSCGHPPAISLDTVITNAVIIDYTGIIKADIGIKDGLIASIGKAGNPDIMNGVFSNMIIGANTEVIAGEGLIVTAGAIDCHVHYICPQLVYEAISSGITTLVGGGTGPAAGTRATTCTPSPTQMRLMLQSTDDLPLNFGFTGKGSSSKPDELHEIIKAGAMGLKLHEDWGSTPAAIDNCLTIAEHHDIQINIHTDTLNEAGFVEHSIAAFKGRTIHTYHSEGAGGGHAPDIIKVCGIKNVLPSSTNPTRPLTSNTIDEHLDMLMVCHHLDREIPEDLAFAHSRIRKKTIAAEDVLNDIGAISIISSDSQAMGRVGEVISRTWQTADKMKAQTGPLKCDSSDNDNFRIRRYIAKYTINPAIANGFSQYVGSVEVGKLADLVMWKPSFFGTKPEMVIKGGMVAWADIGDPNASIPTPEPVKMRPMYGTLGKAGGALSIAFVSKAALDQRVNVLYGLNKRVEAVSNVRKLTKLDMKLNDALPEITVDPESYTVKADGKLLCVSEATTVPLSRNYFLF

IC50 (Jack bean urease [1]) [nM]	SMILES	hemolysis at 30 min (Hemolytic activity) [%]	other results
54.2 ± 21.1	CCc1ccccc1NC(=O)CCCSc1nnc(CCCc2c[nH]c3ccccc23)o1 [Compound 8b]	2.41 ± 0.03	
17.5 ± 6.5	CCc1ccc(NC(=O)CCCSc2nnc(CCCc3c[nH]c4ccccc34)o2)cc1 [Compound 8c]	0.62 ± 0.02	Ki (Jack bean urease [2]): 3 nM; Vmax (ΔA/Min) (Jack bean urease [2]; 8c concentration 0.017 μM): 6.119 × 10^−5 ΔA/Min; Vmax (ΔA/Min) (Jack bean urease [2]; 8c concentration 0.034 μM): 4.599 × 10^−5 ΔA/Min; Inhibition type (Jack bean urease [2]; Lineweaver-Burk plot): non-competitively; also recorded: Non-competitive
71.7 ± 15.2	Cc1ccccc1NC(=O)CCCSc1nnc(CCCc2c[nH]c3ccccc23)o1 [Compound 8d]	5.18 ± 0.03	
32.3 ± 11.9	Cc1cccc(NC(=O)CCCSc2nnc(CCCc3c[nH]c4ccccc34)o2)c1 [Compound 8e]	5.92 ± 0.02	
200 ± 12.2	Cc1ccc(NC(=O)CCCSc2nnc(CCCc3c[nH]c4ccccc34)o2)c(C)c1 [Compound 8g, N-(2,4-dimethylphenyl)-4-({5-[3-(1H-indol-3-yl)propyl]-1,3,4-oxadiazol-2-yl}sulfanyl)butanamide]	1.41 ± 0.01	
37.5 ± 5.8	CCc1cccc(C)c1NC(=O)CCCSc1nnc(CCCc2c[nH]c3ccccc23)o1 [Compound 8j]	9.63 ± 0.05	

Second part, the compound before the results:

SMILES	IC50 (Jack bean urease [1]) [nM]	hemolysis at 30 min (Hemolytic activity) [%]	other results
CCOc1ccc(NC(=O)CCCSc2nnc(CCCc3c[nH]c4ccccc34)o2)cc1 [Compound 8a]	52.3 ± 4.4	3.16 ± 0.05	
Cc1ccc(NC(=O)CCCSc2nnc(CCCc3c[nH]c4ccccc34)o2)cc1 [Compound 8f]	102 ± 29.9	3.51 ± 0.04	
Cc1cccc(C)c1NC(=O)CCCSc1nnc(CCCc2c[nH]c3ccccc23)o1 [Compound 8h]	25.1 ± 8.3	2.63 ± 0.02	
Cc1cc(C)cc(NC(=O)CCCSc2nnc(CCCc3c[nH]c4ccccc34)o2)c1 [Compound 8i]	124 ± 31.8	7.32 ± 0.03	
NC(N)=S [Thiourea, reference compound]			IC50 (Jack bean urease [1]; read-out: Urease activity IC50 ± SEM, Jack bean urease 5 U/mL, 100 mM urea, pH 8.2, 30 min at 37 °C, triplicate): 4750 ± 54.6 nM
CC(C)(C)CC(C)(C)c1ccc(OCCO)cc1 [Triton X, reference compound]		89.11 ± 0.01	

From publication PMC9082783 (RSC Advances, 2018)
